From ChEMBL document CHEMBL2331187, “Efficient synthesis of 3H,3'H-spiro[benzofuran-2,1'-isobenzofuran]-3,3'-dione as novel skeletons specifically for influenza virus type B inhibition” (Eur J Med Chem, 2013)

Experiments:
Influenza B virus [1] = experiment: Antiviral activity against Influenza B virus (B/Brisbane/60/2008) infected in MDCK cells assessed as inhibition of virus-induced cytopathogenicity at 1 hr post-infection measured after 3 days by fluorescein-diacetate based fluorimetric analysis; assay type: functional, cell-based; settings: B/Brisbane/60/2008, MDCK
Procedure, shortened: (§1)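 Confluent MDCK monolayers were mock-infected or infected with about 50-100 PFU of influenza virus per well. At read-out the medium was removed and cells were stained with fluorescein diacetate in PBS for 20 min at 35 °C. Fluorescence was read at ex 485/em 538 nm. CC50 and EC50 were derived from the fluorescence, and the selectivity index was taken as CC50/EC50.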

Influenza B virus [2] = experiment: Antiviral activity against Influenza B virus (B/Lee/40) infected in MDCK cells assessed as inhibition of virus-induced cytopathogenicity at 1 hr post-infection measured after 3 days by fluorescein-diacetate based fluorimetric analysis; assay type: functional, organism-based; settings: B/Lee/1940, MDCK; procedure, shortened: as §1
Influenza B virus [3] = experiment: Antiviral activity against Influenza B virus (B/Taiwan/2/62) infected in MDCK cells assessed as inhibition of virus-induced cytopathogenicity at 1 hr post-infection measured after 3 days by fluorescein-diacetate based fluorimetric analysis; assay type: functional, organism-based; procedure, shortened: as §1
Human alphaherpesvirus 1 = experiment: Antiviral activity against Herpes simplex virus 1 F infected in Vero cells assessed as inhibition of virus-induced cytopathogenicity by MTT assay; assay type: functional, organism-based; settings: Human alphaherpesvirus 1, strain F
Procedure, shortened: (§2)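 MTT-based CPE assay in Vero cells with HSV-1 strain F or HSV-2 strain MS. CC50 is the concentration that reduces viability of uninfected Vero cells by 50%. EC50 is the concentration that improves viability of HSV-infected cells by 50%.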

[4] = test system: Human immunodeficiency virus 2; experiment: Antiviral activity against Human immunodeficiency virus 2 ROD infected in MT4 cells assessed as inhibition of virus-induced cytopathogenicity by MTT assay; assay type: functional, organism-based; settings: Human immunodeficiency virus 2, ISOLATE ROD
Procedure, shortened: (§3)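 MTT-based CPE assay in MT4 cells. CC50 is the concentration that reduces viability of uninfected MT4 cells by 50%. EC50 is the concentration that improves viability of HIV-infected cells by 50%.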

[5] = Cytotoxicity against MDCK cells after 3 days by fluorescein diacetate-based fluorimetric analysis; assay type: cell-based, Canis lupus familiaris; settings: dog; procedure, shortened: as §1
Influenza B virus [6] = experiment: Antiviral activity against Influenza B virus (B/Panama/45/1990) infected in MDCK cells assessed as inhibition of virus-induced cytopathogenicity at 1 hr post-infection measured after 3 days by fluorescein-diacetate based fluorimetric analysis; assay type: functional, cell-based; settings: B/Panama/45/1990, MDCK; procedure, shortened: as §1
[7] = Selectivity ratio of CC50 for MDCK cells to EC50 for Influenza B virus (B/Taiwan/2/62); assay type: ADME, cell-based; settings: dog, read-out: Ratio CC50/EC50; procedure, shortened: as §1
[8] = Cytotoxicity against african green monkey Vero cells by MTT assay; assay type: cell-based; settings: chlorocebus sabaeus; procedure, shortened: as §2
Influenza A virus = experiment: Antiviral activity against Influenza A virus (A/Taiwan/1/1986(H1N1)) infected in MDCK cells assessed as inhibition of virus-induced cytopathogenicity at 1 hr post-infection measured after 3 days by fluorescein-diacetate based fluorimetric analysis; assay type: functional, organism-based; procedure, shortened: as §1
Human alphaherpesvirus 2 = experiment: Antiviral activity against Herpes simplex virus 2 MS infected in Vero cells assessed as inhibition of virus-induced cytopathogenicity by MTT assay; assay type: functional, organism-based; settings: Human alphaherpesvirus 2, MS; procedure, shortened: as §2
[9] = Selectivity ratio of CC50 for MDCK cells to EC50 for Influenza B virus (B/Lee/40); assay type: ADME, cell-based; settings: dog, read-out: Ratio CC50/EC50; procedure, shortened: as §1
[10] = Cytotoxicity against human MT4 cells by MTT assay; assay type: cell-based; procedure, shortened: as §3
[11] = Selectivity ratio of CC50 for MDCK cells to EC50 for Influenza B virus (B/Panama/45/1990); assay type: ADME, cell-based; settings: dog, read-out: Ratio CC50/EC50; procedure, shortened: as §1
[12] = test system: Human immunodeficiency virus 1; experiment: Antiviral activity against Human immunodeficiency virus 1 3B infected in MT4 cells assessed as inhibition of virus-induced cytopathogenicity by MTT assay; assay type: functional, organism-based; procedure, shortened: as §3
[13] = Selectivity ratio of CC50 for MDCK cells to EC50 for Influenza B virus (B/Brisbane/60/2008); assay type: ADME, cell-based; settings: dog, read-out: Ratio CC50/EC50; procedure, shortened: as §1
MDCK = experiment: Cytotoxicity against MDCK cells assessed as cell death at 500 uM after 3 days by fluorescein diacetate-based fluorimetric analysis; design: species or system Canis lupus familiaris; settings: dog, 72 h

| SMILES | CC50 at 72 h [5] | EC50 (Influenza B virus [6]) | EC50 (Influenza A virus) | other results |
| --- | --- | --- | --- | --- |
| Cc1cc2c(cc1C)C(=O)C1(OC(=O)c3ccccc31)O2 (configuration not stated) | > 500 µM | 3 µM | 23.4 µM | EC50 (Influenza B virus [1]): 4.8 µM; EC50 (Influenza B virus [2]): 16.1 µM; EC50 (Influenza B virus [3]): 3.6 µM; EC50 (Human alphaherpesvirus 1): > 312 µM; EC50 [4]: > 158 µM; selectivity ratio [7]: 30; CC50 [8]: 312 µM; EC50 (Human alphaherpesvirus 2): > 312 µM; selectivity ratio [9]: 30; CC50 [10]: 158 µM; selectivity ratio [11]: > 15; EC50 [12]: > 158 µM; selectivity ratio [13]: 30 |
| O=C1OC2(Oc3ccccc3C2=O)c2ccccc21 (configuration not stated) | > 500 µM | 88.1 µM | > 500 µM | selectivity ratio [11]: 20 |
| CC(C)c1ccc2c(c1)OC1(OC(=O)c3ccccc31)C2=O (configuration not stated) | 314 µM | 44.9 µM | 148 µM |  |
| O=C1OC2(Oc3c(ccc4ccccc34)C2=O)c2ccccc21 (configuration not stated) | 40.4 µM | < 6.2 µM | < 6.2 µM |  |
| O=C1OC2(Oc3cc4ccccc4cc3C2=O)c2ccccc21 (configuration not stated) | > 500 µM | 96.1 µM | 206 µM | EC50 (Influenza B virus [1]): 132 µM; EC50 (Influenza B virus [2]): 159 µM; EC50 (Influenza B virus [3]): 39.4 µM |
| O=C1OC2(Oc3cc(-c4ccccc4)ccc3C2=O)c2ccccc21 (configuration not stated) | 36.3 µM | < 6.2 µM | 7.6 µM | selectivity ratio [11]: < 5 |
| O=C1OC2(Oc3cc(Cl)ccc3C2=O)c2ccccc21 (configuration not stated) | > 500 µM | > 500 µM | > 500 µM |  |
| CCOC(=O)c1ccc2c(c1)C(=O)C1(OC(=O)c3ccccc31)O2 (configuration not stated) | > 500 µM | > 500 µM | > 500 µM |  |
| O=C1OC2(Oc3cc(F)ccc3C2=O)c2ccccc21 (configuration not stated) | > 500 µM | 8.2 µM | 100 µM | Activity (MDCK): > 20%; selectivity ratio [11]: > 15 |
| O=C1OC2(Oc3c(Cl)ccc(Cl)c3C2=O)c2ccccc21 (configuration not stated) | 86 µM | 18.4 µM | 25.5 µM |  |
| Cc1cc2c(cc1C)C1(OC2=O)Oc2cc(C(C)C)ccc2C1=O (configuration not stated) | > 500 µM | > 500 µM | 321 µM |  |
| COc1cc2c(cc1OC)C1(OC2=O)Oc2cc(C(C)C)ccc2C1=O (configuration not stated) | > 500 µM | 33.3 µM | > 500 µM | Activity (MDCK): 47%; selectivity ratio [11]: > 15 |
| Nc1ccc2c(c1)OC1(OC(=O)c3ccccc31)C2=O (configuration not stated) | 305 µM | 27.4 µM | 49 µM |  |
| COc1ccc2c(c1)OC1(OC(=O)c3ccccc31)C2=O (configuration not stated) | > 500 µM | > 500 µM | > 500 µM |  |
| Cc1cccc2c1OC1(OC(=O)c3ccccc31)C2=O (configuration not stated) | > 500 µM | 24.7 µM | 83.2 µM | EC50 (Influenza B virus [1]): 104 µM; EC50 (Influenza B virus [2]): 199 µM; EC50 (Influenza B virus [3]): 53 µM |
| Cc1ccc2c(c1)OC1(OC(=O)c3ccccc31)C2=O (configuration not stated) | 376 µM | 25.7 µM | 27.8 µM | EC50 (Influenza B virus [1]): 46.9 µM; EC50 (Influenza B virus [2]): 59.9 µM; EC50 (Influenza B virus [3]): 31.2 µM |
| Cc1ccc2c(c1)C(=O)C1(OC(=O)c3ccccc31)O2 (configuration not stated) | 293 µM | 7.6 µM | 32.9 µM | EC50 (Influenza B virus [1]): 28 µM; EC50 (Influenza B virus [2]): 32.8 µM; EC50 (Influenza B virus [3]): 24.8 µM |
